Experimental data published in PMC10074403 (Chemical Science, 2023).

What was measured:
A2780 cells = test: Intracellular EdU release from PE NPs; format: cell-based, human; settings: 10 μM EdU equiv., 6 h with PE NPs (1 h with EdU), azide-488
In short: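 Human ovarian adenocarcinoma A2780 cells are treated with nanoparticles of mutual prodrugs built with the nucleoside analog EdU as a gemcitabine surrogate, or with free EdU; nanoparticle exposure is 6 h. EdU incorporated into DNA is detected by click reaction with azide-488. Images show green overlap with blue-stained nuclei (cyan) to indicate nuclear EdU incorporation.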

[1] = system: A549 human lung adenocarcinoma xenografts; test: In vivo anticancer efficacy in A549 xenografts; design: species or system female BALB/c nude mice; settings: PTX 20 mg kg−1 equiv., Gem 6.4 mg kg−1, i.v. on days 0, 3, 6; n = 5

| SMILES | Distribution of green fluorescence (EdU incorporation into nuclei) (A2780 cells) | A549 tumor growth (relative tumor size) [1] |
| --- | --- | --- |
| C#Cc1cn([C@H]2C[C@H](O)[C@@H](CO)O2)c(=O)[nH]c1=O [EdU, 5-ethynyl-2′-deoxyuridine] | centralized in the area of the nucleus | – |
| Nc1ccn([C@@H]2O[C@H](CO)[C@@H](O)C2(F)F)c(=O)n1 [Gem, gemcitabine] | – | failed to effectively suppress tumor growth |
